Measurements published in ChEMBL document CHEMBL3758165, “In vitro interactions between anidulafungin and nonsteroidal anti-inflammatory drugs on biofilms of Candida spp” (2016).

Assays:
Format in all cases: functional
Candida albicans [1] = assay: Antibiofilm activity against Candida albicans ATCC 24433 by two dimensional checkerboard dilution method in presence of anidulafungin
Outline: (§1)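 Biofilms grown on sterilized PVC disks: 1·10^6 cfu/ml Candida cells adhered for 1.5 h at 37 °C with shaking, washed with PBS, then matured 48 h at 37 °C in RPMI 1640 (MOPS, pH 7). Preformed biofilms were washed and exposed to drug, alone or in two-dimensional checkerboard combination, in RPMI 1640 for 24 h at 37 °C on a rocker.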

[2] = test system: Meyerozyma guilliermondii; assay: Antibiofilm activity against Candida guilliermondii ATCC 6260 by two dimensional checkerboard dilution method in presence of anidulafungin; outline: as §1
Candida albicans [3] = assay: Antibiofilm activity against Candida albicans ATCC 10231 by two dimensional checkerboard dilution method; outline: as §1
Candida albicans [4] = assay: Potentiation of anidulafungin-induced antibiofilm activity against Candida albicans ATCC 24433 assessed as anidulafungin-fractional inhibitory concentration index by two dimensional checkerboard dilution method
Outline: (§2)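 Biofilms grown on PVC disks: 1·10^6 cfu/ml in RPMI 1640 (MOPS, pH 7), 1.5 h adhesion at 37 °C with shaking, PBS wash, 48 h maturation at 37 °C. Preformed biofilms exposed 24 h at 37 °C to anidulafungin/NSAID checkerboard combinations in RPMI. XTT-menadione reduction read at 490 nm. SMIC = 50% metabolic reduction versus drug-free control. Triplicate runs on different days; FIC index calculated.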

Candida albicans [5] = assay: Potentiation of anidulafungin-induced antibiofilm activity against Candida albicans ATCC 10231 at 0.1 uM to 100 mM after 48 hrs by XTT reduction assay relative to control; parameters: scale not given: the % may be the effect or the level left; outline: as §1
Nakaseomyces glabratus [6] = assay: Antibiofilm activity against Candida glabrata 18a10 by two dimensional checkerboard dilution method; outline: as §1
Nakaseomyces glabratus [7] = assay: Potentiation of anidulafungin-induced antibiofilm activity against Candida glabrata ATCC 15126 assessed as anidulafungin-fractional inhibitory concentration index by two dimensional checkerboard dilution method; outline: as §2
[8] = test system: Meyerozyma guilliermondii; assay: Potentiation of anidulafungin-induced antibiofilm activity against Candida guilliermondii a410 assessed as anidulafungin-fractional inhibitory concentration index by two dimensional checkerboard dilution method; outline: as §2
Candida albicans [9] = assay: Antibiofilm activity against Candida albicans ATCC 90028 assessed as fractional inhibitory concentration by two dimensional checkerboard dilution method in presence of anidulafungin; outline: as §2
Candida albicans [10] = assay: Potentiation of anidulafungin-induced antibiofilm activity against Candida albicans ATCC 10231 assessed as anidulafungin-fractional inhibitory concentration index by two dimensional checkerboard dilution method; outline: as §2
[11] = test system: Meyerozyma guilliermondii; assay: Potentiation of anidulafungin-induced antibiofilm activity against Candida guilliermondii a410 at 0.1 uM to 100 mM after 48 hrs by XTT reduction assay relative to control; parameters: scale not given: the % may be the effect or the level left; outline: as §1
Candida albicans [12] = assay: Antibiofilm activity against Candida albicans ATCC 24433 by two dimensional checkerboard dilution method; outline: as §1
[13] = test system: Meyerozyma guilliermondii; assay: Antibiofilm activity against Candida guilliermondii a410 by two dimensional checkerboard dilution method in presence of anidulafungin; outline: as §1
Candida albicans [14] = assay: Potentiation of anidulafungin-induced antibiofilm activity against Candida albicans 17a18 at 0.1 uM to 100 mM after 48 hrs by XTT reduction assay relative to control; parameters: scale not given: the % may be the effect or the level left; outline: as §1
Candida albicans [15] = assay: Antibiofilm activity against Candida albicans ATCC 10231 by two dimensional checkerboard dilution method in presence of anidulafungin; outline: as §1
Candida albicans [16] = assay: Antibiofilm activity against Candida albicans 17a18 assessed as fractional inhibitory concentration by two dimensional checkerboard dilution method in presence of anidulafungin; outline: as §2
[17] = test system: Meyerozyma guilliermondii; assay: Potentiation of anidulafungin-induced antibiofilm activity against Candida guilliermondii ATCC 6260 assessed as anidulafungin-fractional inhibitory concentration index by two dimensional checkerboard dilution method; outline: as §2
[18] = test system: Meyerozyma guilliermondii; assay: Antibiofilm activity against Candida guilliermondii ATCC 6260 by two dimensional checkerboard dilution method; outline: as §1
Candida albicans [19] = assay: Potentiation of anidulafungin-induced antibiofilm activity against Candida albicans 17a18 assessed as anidulafungin-fractional inhibitory concentration index by two dimensional checkerboard dilution method; outline: as §2
Candida albicans [20] = assay: Potentiation of anidulafungin-induced antibiofilm activity against Candida albicans ATCC 90028 assessed as anidulafungin-fractional inhibitory concentration index by two dimensional checkerboard dilution method; outline: as §2
Candida albicans [21] = assay: Antibiofilm activity against Candida albicans ATCC 90028 by two dimensional checkerboard dilution method; outline: as §1
Nakaseomyces glabratus [22] = assay: Potentiation of anidulafungin-induced antibiofilm activity against Candida glabrata 18a10 at 0.1 uM to 100 mM after 48 hrs by XTT reduction assay relative to control; parameters: scale not given: the % may be the effect or the level left; outline: as §1
[23] = test system: Meyerozyma guilliermondii; assay: Antibiofilm activity against Candida guilliermondii a83 assessed as fractional inhibitory concentration by two dimensional checkerboard dilution method in presence of anidulafungin; outline: as §2
Candida albicans [24] = assay: Antibiofilm activity against Candida albicans 17a18 at 0.1 uM to 100 mM after 48 hrs by XTT reduction assay relative to control; parameters: scale not given: the % may be the effect or the level left; outline: as §1
[25] = test system: Meyerozyma guilliermondii; assay: Antibiofilm activity against Candida guilliermondii ATCC 6260 assessed as fractional inhibitory concentration by two dimensional checkerboard dilution method in presence of anidulafungin; outline: as §2
[26] = test system: Meyerozyma guilliermondii; assay: Antibiofilm activity against Candida guilliermondii a83 by two dimensional checkerboard dilution method in presence of anidulafungin; outline: as §1
Nakaseomyces glabratus [27] = assay: Antibiofilm activity against Candida glabrata ATCC 15126 by two dimensional checkerboard dilution method in presence of anidulafungin; outline: as §1
[28] = test system: Meyerozyma guilliermondii; assay: Antibiofilm activity against Candida guilliermondii a410 by two dimensional checkerboard dilution method; outline: as §1
Nakaseomyces glabratus [29] = assay: Antibiofilm activity against Candida glabrata ATCC 15126 by two dimensional checkerboard dilution method; outline: as §1
Nakaseomyces glabratus [30] = assay: Potentiation of anidulafungin-induced antibiofilm activity against Candida glabrata 18a10 assessed as anidulafungin-fractional inhibitory concentration index by two dimensional checkerboard dilution method; outline: as §2
[31] = test system: Meyerozyma guilliermondii; assay: Antibiofilm activity against Candida guilliermondii a83 at 0.1 uM to 100 mM after 48 hrs by XTT reduction assay relative to control; parameters: scale not given: the % may be the effect or the level left; outline: as §1
Nakaseomyces glabratus [32] = assay: Antibiofilm activity against Candida glabrata 18a10 by two dimensional checkerboard dilution method in presence of anidulafungin; outline: as §1
[33] = test system: Meyerozyma guilliermondii; assay: Potentiation of anidulafungin-induced antibiofilm activity against Candida guilliermondii ATCC 6260 at 0.1 uM to 100 mM after 48 hrs by XTT reduction assay relative to control; parameters: scale not given: the % may be the effect or the level left; outline: as §1
[34] = test system: Meyerozyma guilliermondii; assay: Potentiation of anidulafungin-induced antibiofilm activity against Candida guilliermondii a83 at 0.1 uM to 100 mM after 48 hrs by XTT reduction assay relative to control; parameters: scale not given: the % may be the effect or the level left; outline: as §1
[35] = test system: Meyerozyma guilliermondii; assay: Antibiofilm activity against Candida guilliermondii a83 by two dimensional checkerboard dilution method; outline: as §1
[36] = test system: Meyerozyma guilliermondii; assay: Potentiation of anidulafungin-induced antibiofilm activity against Candida guilliermondii a83 assessed as anidulafungin-fractional inhibitory concentration index by two dimensional checkerboard dilution method; outline: as §2
Candida albicans [37] = assay: Potentiation of anidulafungin-induced antibiofilm activity against Candida albicans ATCC 90028 at 0.1 uM to 100 mM after 48 hrs by XTT reduction assay relative to control; parameters: scale not given: the % may be the effect or the level left; outline: as §1
Nakaseomyces glabratus [38] = assay: Antibiofilm activity against Candida glabrata 18a10 assessed as fractional inhibitory concentration by two dimensional checkerboard dilution method in presence of anidulafungin; outline: as §2
Candida albicans [39] = assay: Antibiofilm activity against Candida albicans 17a18 by two dimensional checkerboard dilution method; outline: as §1
Nakaseomyces glabratus [40] = assay: Antibiofilm activity against Candida glabrata 18a10 at 0.1 uM to 100 mM after 48 hrs by XTT reduction assay relative to control; parameters: scale not given: the % may be the effect or the level left; outline: as §1

Structure (SMILES)	MIC (Candida albicans [1]) [µM]	MIC [2] [µM]	MIC (Candida albicans [3])	fractional inhibitory concentration index (FICI) (Candida albicans [4])	Activity (Candida albicans [5]) [%]	MIC (Nakaseomyces glabratus [6])	fractional inhibitory concentration index (FICI) (Nakaseomyces glabratus [7])	fractional inhibitory concentration index (FICI) [8]	Ratio (Candida albicans [9])	fractional inhibitory concentration index (FICI) (Candida albicans [10])	Activity [11] [%]	MIC (Candida albicans [12])	MIC [13] [µM]	Activity (Candida albicans [14]) [%]	MIC [18]	MIC (Candida albicans [21])	MIC [28]	MIC (Nakaseomyces glabratus [29])	MIC [35]	MIC (Candida albicans [39])	also measured
O=C([O-])Cc1ccccc1Nc1c(Cl)cccc1Cl.[Na+] [DICLOFENAC SODIUM]	5000	40000	100000 µM	0.1	66.15	100000 µM	0.3	0.45	0.05	0.1	54.28	100000 µM	40000	64.25	100000 µM	100000 µM	100000 µM	100000 µM	100000 µM	100000 µM	MIC (Candida albicans [15]): 5000 µM; Ratio (Candida albicans [16]): 0.05; fractional inhibitory concentration index (FICI) [17]: 0.45; fractional inhibitory concentration index (FICI) (Candida albicans [19]): 0.1; fractional inhibitory concentration index (FICI) (Candida albicans [20]): 0.1; Activity (Nakaseomyces glabratus [22]): 58.66%; Ratio [23]: 0.2; Activity (Candida albicans [24]): 55.33%; Ratio [25]: 0.4; MIC [26]: 20000 µM; MIC (Nakaseomyces glabratus [27]): 20000 µM; fractional inhibitory concentration index (FICI) (Nakaseomyces glabratus [30]): 0.3; Activity [31]: 57.87%; MIC (Nakaseomyces glabratus [32]): 20000 µM; Activity [33]: 57.69%; Activity [34]: 55.64%; fractional inhibitory concentration index (FICI) [36]: 0.3; Activity (Candida albicans [37]): 71.04%; Ratio (Nakaseomyces glabratus [38]): 0.2; Activity (Nakaseomyces glabratus [40]): 44.54%
CCCCCOc1ccc(-c2ccc(-c3ccc(C(=O)N[C@@H]4C[C@@H](O)[C@@H](O)NC(=O)[C@@H]5[C@@H](O)[C@@H](C)CN5C(=O)[C@H]([C@@H](C)O)NC(=O)[C@H]([C@H](O)[C@@H](O)c5ccc(O)cc5)NC(=O)[C@@H]5C[C@@H](O)CN5C(=O)[C@H]([C@H](C)O)NC4=O)cc3)cc2)cc1			2 µg/mL			2 µg/mL						2 µg/mL			2 µg/mL	2 µg/mL	2 µg/mL	2 µg/mL	2 µg/mL	2 µg/mL	
CC(=O)Oc1ccccc1C(=O)O [ASPIRIN]	100	100	200 µM	0.15	82.81	200 µM	0.1	0.15	0.05	0.1	41.54	1000 µM	100	51.74	1000 µM	1000 µM	1000 µM	200 µM	200 µM	200 µM	MIC (Candida albicans [15]): 10 µM; Ratio (Candida albicans [16]): 0.05; fractional inhibitory concentration index (FICI) [17]: 0.15; fractional inhibitory concentration index (FICI) (Candida albicans [19]): 0.1; fractional inhibitory concentration index (FICI) (Candida albicans [20]): 0.1; Activity (Nakaseomyces glabratus [22]): 48.58%; Ratio [23]: 0.05; Activity (Candida albicans [24]): 46.55%; Ratio [25]: 0.1; MIC [26]: 10 µM; MIC (Nakaseomyces glabratus [27]): 10 µM; fractional inhibitory concentration index (FICI) (Nakaseomyces glabratus [30]): 0.1; Activity [31]: 46.22%; MIC (Nakaseomyces glabratus [32]): 10 µM; Activity [33]: 50.37%; Activity [34]: 45.32%; fractional inhibitory concentration index (FICI) [36]: 0.1; Activity (Candida albicans [37]): 57.84%; Ratio (Nakaseomyces glabratus [38]): 0.05; Activity (Nakaseomyces glabratus [40]): 32.32%
CC(C)Cc1ccc(C(C)C(=O)O)cc1 (centres undefined) [IBUPROFEN]	1000	20	1000 µM	0.3	59.51	200 µM	0.25	0.3	0.1	0.25	51.31	1000 µM	20	64.22	200 µM	1000 µM	200 µM	200 µM	200 µM	1000 µM	MIC (Candida albicans [15]): 50 µM; Ratio (Candida albicans [16]): 0.05; fractional inhibitory concentration index (FICI) [17]: 0.3; fractional inhibitory concentration index (FICI) (Candida albicans [19]): 0.25; fractional inhibitory concentration index (FICI) (Candida albicans [20]): 0.3; Activity (Nakaseomyces glabratus [22]): 62.33%; Ratio [23]: 0.2; Activity (Candida albicans [24]): 24.51%; Ratio [25]: 0.1; MIC [26]: 40 µM; MIC (Nakaseomyces glabratus [27]): 40 µM; fractional inhibitory concentration index (FICI) (Nakaseomyces glabratus [30]): 0.25; Activity [31]: 56.78%; MIC (Nakaseomyces glabratus [32]): 40 µM; Activity [33]: 53.32%; Activity [34]: 52.11%; fractional inhibitory concentration index (FICI) [36]: 0.25; Activity (Candida albicans [37]): 61.43%; Ratio (Nakaseomyces glabratus [38]): 0.2; Activity (Nakaseomyces glabratus [40]): 53.44%
